From ChEMBL document CHEMBL1152541, “Staurosporine tethered peptide ligands that target cAMP-dependent protein kinase (PKA): optimization and selectivity profiling” (Bioorg Med Chem, 2009)
*1 amine or outer side, *2 acyl side, *3 side chain or, on linkers, in order; H or OH if unused. Where a SMILES comes first, the peptide text is derived from it. Bridges are numbered along the chain shown (N, C = ends). [ ]: non-standard residue; d: D form. The star is where a group is joined. Staurosporine = CO[C@@H]1[C@H](N(C)*)C[C@H]2O[C@]1(C)n1c3ccccc3c3c4c(c5c6ccccc6n2c5c31)C(=O)NC4; Suc = O=C(CCC(=O)[*:2])[*:1]; Dap = NC[C@H](N)C(=O)O; βAla = NCCC(=O)O

Key:
[1] = target: T1, Aurora kinase A (Homo sapiens) (UniProt O14965); experiment: Binding affinity to human aurora kinase A at 500 nM by cell-based competition binding assay relative to control in presence of DTT
T1 sequence (whole entry): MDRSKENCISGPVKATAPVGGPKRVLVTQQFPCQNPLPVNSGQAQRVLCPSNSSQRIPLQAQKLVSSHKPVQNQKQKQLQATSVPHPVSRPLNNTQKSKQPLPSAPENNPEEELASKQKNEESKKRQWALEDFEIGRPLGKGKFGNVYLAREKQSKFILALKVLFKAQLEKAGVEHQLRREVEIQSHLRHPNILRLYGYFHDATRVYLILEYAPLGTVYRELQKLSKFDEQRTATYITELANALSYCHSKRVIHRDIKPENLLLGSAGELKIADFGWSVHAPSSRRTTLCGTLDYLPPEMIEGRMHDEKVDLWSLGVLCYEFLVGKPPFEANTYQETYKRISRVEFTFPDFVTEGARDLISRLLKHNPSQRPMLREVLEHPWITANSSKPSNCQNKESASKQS

[2] = target: RAC-alpha serine/threonine-protein kinase (Homo sapiens) (UniProt P31749); experiment: Binding affinity to human AKT1 at 200 nM by cell-based competition binding assay relative to control in presence of DTT
Outline: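 Kinase binding profiling ran on a commercial (Ambit) competitive binding screen against a panel of 90 kinases. The screen used reducing conditions with 7.5 mM DTT. To withstand the DTT, the bivalent ligand was tested as its amide isostere, with the disulfide replaced. A staurosporine derivative carrying a 3 β-alanine linker was run as the reference compound.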

[3] = target: Serine/threonine-protein kinase pim-2 (Homo sapiens) (UniProt Q9P1W9); experiment: Binding affinity to human PIM2 at 200 nM by cell-based competition binding assay relative to control in presence of DTT
[4] = target: T2, Tyrosine-protein kinase ZAP-70 (Homo sapiens) (UniProt P43403); experiment: Binding affinity to human ZAP70 at 50 nM by cell-based competition binding assay relative to control in presence of DTT
T2 sequence (whole entry): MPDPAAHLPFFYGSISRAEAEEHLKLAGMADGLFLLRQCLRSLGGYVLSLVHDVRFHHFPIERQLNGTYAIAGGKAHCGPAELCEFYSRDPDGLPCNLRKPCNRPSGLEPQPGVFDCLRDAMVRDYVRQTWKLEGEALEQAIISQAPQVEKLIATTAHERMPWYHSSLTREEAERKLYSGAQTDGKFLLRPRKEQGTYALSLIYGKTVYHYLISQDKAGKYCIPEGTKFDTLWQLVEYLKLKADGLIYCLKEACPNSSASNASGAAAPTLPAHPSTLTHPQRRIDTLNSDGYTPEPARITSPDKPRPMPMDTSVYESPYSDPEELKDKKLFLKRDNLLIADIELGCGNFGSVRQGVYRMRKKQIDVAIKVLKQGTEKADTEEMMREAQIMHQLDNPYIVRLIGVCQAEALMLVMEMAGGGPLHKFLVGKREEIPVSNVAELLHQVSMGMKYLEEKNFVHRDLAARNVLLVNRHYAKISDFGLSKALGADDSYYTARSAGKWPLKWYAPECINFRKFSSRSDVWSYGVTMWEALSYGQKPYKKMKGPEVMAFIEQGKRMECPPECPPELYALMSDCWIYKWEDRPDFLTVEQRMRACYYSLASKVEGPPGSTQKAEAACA

[5] = target: Macrophage colony-stimulating factor 1 receptor (Homo sapiens) (UniProt P07333); experiment: Binding affinity to human CSF1R at 50 nM by cell-based competition binding assay relative to control in presence of DTT
Outline: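 Commercial (Ambit) competitive kinase-binding panel of 90 kinases measured the binding profile. Run under reducing conditions of 7.5 mM DTT. Binding is expressed relative to control.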

[6] = target: T3, NUAK family SNF1-like kinase 2 (Homo sapiens) (UniProt Q9H093); experiment: Binding affinity to human SNARK at 50 nM by cell-based competition binding assay relative to control in presence of DTT
T3 sequence (whole entry): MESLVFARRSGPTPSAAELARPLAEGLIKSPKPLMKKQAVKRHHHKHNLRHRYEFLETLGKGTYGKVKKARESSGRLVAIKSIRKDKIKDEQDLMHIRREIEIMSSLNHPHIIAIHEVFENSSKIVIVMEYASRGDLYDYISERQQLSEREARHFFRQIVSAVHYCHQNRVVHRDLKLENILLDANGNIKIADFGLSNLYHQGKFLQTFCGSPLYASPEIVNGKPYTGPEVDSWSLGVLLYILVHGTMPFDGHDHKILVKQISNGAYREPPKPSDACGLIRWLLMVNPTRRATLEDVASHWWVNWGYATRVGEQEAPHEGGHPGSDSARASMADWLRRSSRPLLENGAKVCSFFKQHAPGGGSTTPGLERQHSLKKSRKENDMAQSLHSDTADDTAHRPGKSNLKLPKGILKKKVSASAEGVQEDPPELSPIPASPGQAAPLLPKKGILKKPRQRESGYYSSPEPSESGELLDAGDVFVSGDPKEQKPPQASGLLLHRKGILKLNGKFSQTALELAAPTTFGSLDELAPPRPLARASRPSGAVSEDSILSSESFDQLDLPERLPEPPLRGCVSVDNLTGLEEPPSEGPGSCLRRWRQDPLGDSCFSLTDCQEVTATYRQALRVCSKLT

[7] = target: MAP kinase-activated protein kinase 2 (Homo sapiens) (UniProt P49137); experiment: Binding affinity to human MAPKAPK2 at 50 nM by cell-based competition binding assay relative to control in presence of DTT
Outline: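 Competition binding screen (Ambit) across a panel of 90 kinases, scoring test ligand displacement of each kinase's binding relative to control. The screen ran under reducing conditions with 7.5 mM DTT.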

[8] = target: T1, Aurora kinase A (Homo sapiens); experiment: Binding affinity to human aurora kinase A at 50 nM by cell-based competition binding assay relative to control in presence of DTT

Sequence of Macrophage colony-stimulating factor 1 receptor (Homo sapiens) (P07333 whole entry): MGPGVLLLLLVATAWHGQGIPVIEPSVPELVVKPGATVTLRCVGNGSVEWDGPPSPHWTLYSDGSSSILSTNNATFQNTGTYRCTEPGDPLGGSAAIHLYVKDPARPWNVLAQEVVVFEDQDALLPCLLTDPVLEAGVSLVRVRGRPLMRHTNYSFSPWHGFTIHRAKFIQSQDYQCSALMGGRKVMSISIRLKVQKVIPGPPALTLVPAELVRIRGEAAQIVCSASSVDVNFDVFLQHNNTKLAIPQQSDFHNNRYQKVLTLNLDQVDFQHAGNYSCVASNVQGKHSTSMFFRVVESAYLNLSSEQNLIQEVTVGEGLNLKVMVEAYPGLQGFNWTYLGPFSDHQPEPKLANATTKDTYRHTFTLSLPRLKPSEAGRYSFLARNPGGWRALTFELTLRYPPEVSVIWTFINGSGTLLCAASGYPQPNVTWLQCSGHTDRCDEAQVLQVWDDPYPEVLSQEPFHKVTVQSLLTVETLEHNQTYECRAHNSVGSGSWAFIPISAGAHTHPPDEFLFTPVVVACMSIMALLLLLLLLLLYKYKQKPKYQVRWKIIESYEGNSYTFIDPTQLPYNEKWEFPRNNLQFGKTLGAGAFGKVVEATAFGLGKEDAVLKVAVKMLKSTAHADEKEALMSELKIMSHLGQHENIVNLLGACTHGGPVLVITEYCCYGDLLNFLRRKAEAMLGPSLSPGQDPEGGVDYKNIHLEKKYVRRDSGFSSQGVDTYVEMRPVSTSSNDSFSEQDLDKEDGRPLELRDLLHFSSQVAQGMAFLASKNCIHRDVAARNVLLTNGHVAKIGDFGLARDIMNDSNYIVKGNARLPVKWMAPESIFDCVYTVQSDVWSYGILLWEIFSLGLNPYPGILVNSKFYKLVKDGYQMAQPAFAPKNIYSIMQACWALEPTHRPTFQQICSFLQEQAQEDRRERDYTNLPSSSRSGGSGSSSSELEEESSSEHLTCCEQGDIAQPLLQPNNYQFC
Sequence of MAP kinase-activated protein kinase 2 (Homo sapiens) (P49137 whole entry, looked up): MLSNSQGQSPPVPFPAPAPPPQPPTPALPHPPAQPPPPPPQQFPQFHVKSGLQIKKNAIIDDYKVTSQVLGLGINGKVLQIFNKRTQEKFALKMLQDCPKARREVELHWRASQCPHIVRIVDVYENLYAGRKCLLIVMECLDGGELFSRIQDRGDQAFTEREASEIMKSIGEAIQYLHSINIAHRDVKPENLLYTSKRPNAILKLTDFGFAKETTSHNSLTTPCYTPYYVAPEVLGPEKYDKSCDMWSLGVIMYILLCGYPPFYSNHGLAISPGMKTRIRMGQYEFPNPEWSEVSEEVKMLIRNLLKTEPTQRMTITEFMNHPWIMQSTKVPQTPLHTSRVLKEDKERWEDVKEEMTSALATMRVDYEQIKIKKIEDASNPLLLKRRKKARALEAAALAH
Sequence of RAC-alpha serine/threonine-protein kinase (Homo sapiens) (P31749 whole entry): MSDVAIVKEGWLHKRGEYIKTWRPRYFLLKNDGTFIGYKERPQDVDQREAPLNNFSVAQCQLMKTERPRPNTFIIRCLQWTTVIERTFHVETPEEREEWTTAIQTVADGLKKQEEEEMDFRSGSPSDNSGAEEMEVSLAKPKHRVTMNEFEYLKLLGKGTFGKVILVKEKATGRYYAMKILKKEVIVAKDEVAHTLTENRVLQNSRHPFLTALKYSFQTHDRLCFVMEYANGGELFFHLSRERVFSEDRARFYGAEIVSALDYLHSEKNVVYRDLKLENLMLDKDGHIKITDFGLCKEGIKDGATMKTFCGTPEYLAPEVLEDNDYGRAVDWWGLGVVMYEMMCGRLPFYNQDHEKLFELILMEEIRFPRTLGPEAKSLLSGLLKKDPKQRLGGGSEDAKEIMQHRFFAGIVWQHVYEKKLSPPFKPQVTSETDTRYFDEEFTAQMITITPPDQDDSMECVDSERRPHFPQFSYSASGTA
Sequence of Serine/threonine-protein kinase pim-2 (Homo sapiens) (Q9P1W9 whole entry, looked up): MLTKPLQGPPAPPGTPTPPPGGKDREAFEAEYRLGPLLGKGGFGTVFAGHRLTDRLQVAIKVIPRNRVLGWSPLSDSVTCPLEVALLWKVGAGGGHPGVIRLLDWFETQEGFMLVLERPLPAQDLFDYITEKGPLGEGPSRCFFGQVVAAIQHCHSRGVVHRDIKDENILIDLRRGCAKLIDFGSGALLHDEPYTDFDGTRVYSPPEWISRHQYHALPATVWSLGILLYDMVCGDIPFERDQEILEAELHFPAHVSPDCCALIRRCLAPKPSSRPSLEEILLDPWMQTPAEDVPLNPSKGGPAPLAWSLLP

Question: Which Activity [1] does the source give for `CO[C@@H]1[C@H](N(C)C(=O)CCC(=O)NCCC(=O)NCCC(=O)NCCC(N)=O)C[C@H]2O[C@]1(C)n1c3ccccc3c3c4c(c5c6ccccc6n2c5c31)C(=O)NC4` here?
Answer: Its Activity is 4.2%.

Question: How did the Activity [2] turn out when `CO[C@@H]1[C@H](N(C)C(=O)CCC(=O)NCCC(=O)NCCC(=O)NCCC(=O)NCCC(=O)NCCC(=O)NCCC(=O)NCCC(=O)N[C@H]2CSSC[C@@H](C(=O)NCC(N)=O)NC(=O)CNC(=O)[C@H](Cc3ccccc3)NC(=O)[C@H](C(C)C)NC(=O)[C@H](CCCNC(=N)N)NC(=O)[C@H](Cc3ccccc3)NC(=O)[C@H](C(C)C)NC2=O)C[C@H]2O[C@]1(C)n1c3ccccc3c3c4c(c5c6ccccc6n2c5c31)C(=O)NC4` ({Staurosporine-Suc-βAla-βAla-βAla-βAla-βAla-βAla-βAla}-CVFRVFGCG-NH2; disulfide 1-8) was run?
Answer: The Activity was 100%.

Question: And the Activity [3]?
Answer: Its Activity is 100%.

Question: Which Activity [4] does the source give for `CO[C@@H]1[C@H](N(C)C(=O)CCC(=O)NCCC(=O)NCCC(=O)NCCC(=O)NCCC(=O)NCCC(=O)NCCC(=O)NCCC(=O)N[C@H]2CNC(=O)C[C@@H](C(N)=O)NC(=O)CNC(=O)[C@H](Cc3ccccc3)NC(=O)[C@H](C(C)C)NC(=O)[C@H](CCCNC(=N)N)NC(=O)[C@H](Cc3ccccc3)NC(=O)[C@H](C(C)C)NC2=O)C[C@H]2O[C@]1(C)n1c3ccccc3c3c4c(c5c6ccccc6n2c5c31)C(=O)NC4` ({Staurosporine-Suc-βAla-βAla-βAla-βAla-βAla-βAla-βAla}-[Dap]VFRVFGD-NH2; lactam 1-8) here?
Answer: Its Activity is 57%.

Question: And the Activity [5]?
Answer: Its Activity is 83%.

Question: What about the Activity [6] of the same compound?
Answer: Its Activity is 1.8%.

Question: And the Activity [7]?
Answer: Its Activity is 100%.

Question: What about the Activity [8] of the same compound?
Answer: The Activity was 63%.
